Activity calls are given as the source filed them. No cut-off for these calls is given here.
How the values were obtained:
[1] = Aqueous solubility of the compound; type: physicochemical; details: buffer
Plasmodium falciparum = assay: Antimalarial activity against mefloquine-resistant Plasmodium falciparum TM91C235 assessed as [3H]hypoxanthine incorporation after 48 hrs; type: functional, organism-based
Outline: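 Tritiated hypoxanthine incorporation assay (Desjardins method, Milhous modification) with 48 h drug exposure. Uses P. falciparum clone TM91C235 (Southeast Asian, mefloquine-resistant). Compounds 2-fold diluted over 11 concentrations. IC50 derived by nonlinear logistic dose-response fitting, averaged where multiple runs were done.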

HepG2 = assay: Cytotoxicity against human HepG2 cells after 24 hrs by MTS assay; type: cell-based; details: HepG2, 24 h
Outline: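 HepG2 cells kept in RPMI 1640 with 10% FBS plus antibiotics at 37 °C, 5% CO₂. 50 000 cells per well exposed to 10 two-fold serial dilutions for 24 h. MTS reagent then added for 2 h more, absorbance read at 490 nm, IC50 derived.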

Liver microsomes [2] = assay: Intrinsic clearance in human liver microsomes assessed per gram of liver at 1 uM after 60 mins at pH 7.4 by LC-MS/MS analysis; type: ADME, Microsome; details: pH 7.4, 1 h
Outline: (§1)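 Liver microsomes (0.5 mg protein/mL) in 50 mM potassium phosphate pH 7.4 with 1.0 μM compound at 37 °C for 60 min. Reaction started with NADP/glucose-6-phosphate/MgCl₂/G6PDH cofactor mix; solvent 1% final. LC-MS/MS read-out. CLi from first-order elimination constant by nonlinear regression, corrected for incubation volume, assuming 52.5 mg microsomal protein/g liver.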

Liver microsomes [3] = assay: Intrinsic clearance in rat liver microsomes assessed per gram of liver at 1 uM after 60 mins at pH 7.4 by LC-MS/MS analysis; type: ADME, Microsome; details: pH 7.4, 1 h; outline: as §1
Liver = assay: Intrinsic clearance in mouse liver microsomes assessed per gram of liver at 1 uM after 60 mins at pH 7.4 by LC-MS/MS analysis; type: ADME, Microsome; details: pH 7.4, 1 h; outline: as §1
Plasma = assay: Plasma protein binding in mouse at 1 ug/ml after 30 mins; type: ADME, cell-free; details: 0.5 h
Outline: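 Ultrafiltration on mouse plasma preincubated 15 min at 37 °C, compound spiked to 1 μg/mL final. Aliquots taken at 0 and 15 min, remainder spun through a 10 kDa filter for 30 min at 37 °C, 2850 g. Filtrate deproteinized and analysed by LC-MS/MS.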

[4] = Clearance at steady state in CD1 mouse at 5 mg/kg, iv; type: ADME, organism-based; design: dose 5 mg/kg, route intravenous; details: in vivo, read-out: CLss
Outline: (§2)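 Male CD-1 mice (N = 3 per route) dosed IV at 5 mg/kg or orally at 25 mg/kg while fasted, mostly in saline (2.5 mg/mL). Tail-vein blood taken up to 24 h, cardiac puncture at 30 h. Samples hemolyzed, protein-precipitated with acetonitrile plus internal standard, analysed by positive ESI LC-MS/MS.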

[5] = Volume of distribution at steady state in CD1 mouse at 5 mg/kg, iv; type: ADME, organism-based; design: dose 5 mg/kg, route intravenous; details: in vivo, read-out: Vdss; outline: as §2
[6] = Half life in CD1 mouse at 5 mg/kg, iv; type: ADME, organism-based; design: dose 5 mg/kg, route intravenous; details: CD1, mouse, in vivo; outline: as §2
[7] = Oral bioavailability in CD1 mouse at 25 mg/kg; type: ADME, organism-based; details: in vivo; outline: as §2
[8] = Fraction unbound in CD1 mouse plasma at 5 mg/kg, iv; type: ADME, organism-based; design: dose 5 mg/kg, route intravenous
Outline: (§3)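 Fraction unbound measured in mouse plasma by ultrafiltration at 1 μg/mL. Unbound clearance = blood clearance/fu, assuming blood/plasma ratio of 1. Blood clearance comes from male CD-1 mice dosed IV at 5 mg/kg, with tail-vein sampling up to 24 h and LC-MS/MS analysis.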

Mus musculus = assay: Unbound clearance in CD1 mouse at 5 mg/kg, iv; type: ADME, organism-based; design: dose 5 mg/kg, route intravenous; details: in vivo; outline: as §3
Plasmodium berghei [9] = assay: Antimalarial activity against Plasmodium berghei KBG173 infected in mouse assessed as increase in mouse survival time at 5 mg/kg, iv BID administered on day 3, 4 and 5 post infection relative to azithromycin; type: functional
Outline: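 Male mice (24−30 g) inoculated intraperitoneally with 5 × 10⁶ P. berghei KBG-173-infected erythrocytes; parasitemia 1.0–3.7% by day 3. IV dosing twice daily on days 3, 4 and 5 post-infection. Read-out is the survival time of the last animal alive. Mice blood-smear negative on day 31 counted as cured; mice losing ≥20% body weight sacrificed.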

Plasmodium berghei [10] = assay: Antimalarial activity against Plasmodium berghei KBG173 infected in mouse assessed as cured mouse at 5 mg/kg, iv BID administered on day 3, 4 and 5 post infection measured up to day 31; type: functional, organism-based; design: dose 5 mg/kg
Outline: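 Male mice (24–30 g) inoculated intraperitoneally with 5 × 10⁶ P. berghei KBG-173-infected erythrocytes; parasitemia about 1.0–3.7% by day 3. Dosing twice daily on days 3–5 postinfection. Blood smears negative on day 31 counted as cured, scored as cured/total mice (5 per dose). Mice losing ≥20% body weight sacrificed.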

CC(=O)O.CC[C@H]1OC(=O)[C@H](C)[C@@H](O[C@H]2C[C@@](C)(OC)[C@@H](O)[C@H](C)O2)[C@H](C)[C@@H](O[C@@H]2O[C@H](C)C[C@H](N(C)C)[C@H]2O)[C@](C)(O)C[C@@H](C)CN(CCC(=O)N[C@H](C)c2cccc3ccccc23)[C@H](C)[C@@H](O)[C@]1(C)O
solubility [1]: >= 10 mg kg-1

CC[C@H]1OC(=O)[C@H](C)[C@@H](O[C@H]2C[C@@](C)(OC)[C@@H](O)[C@H](C)O2)[C@H](C)[C@@H](O[C@@H]2O[C@H](C)C[C@H](N(C)C)[C@H]2O)[C@](C)(O)C[C@@H](C)CN(CCCNC(=O)CCc2ccccc2)[C@H](C)[C@@H](O)[C@]1(C)O [listing 1 of 2 here]
IC50 (Plasmodium falciparum): 70 nM
IC50 (HepG2): > 50000 nM
CLint (Liver microsomes [2]): < 0.6 mL/min/g
CLint (Liver microsomes [3]): < 0.6 mL/min/g
CLint (Liver): < 0.6 mL/min/g
PPB (Plasma): 43%
clearance [4]: 23.3 mL/min/kg
Vd [5]: 5 L/kg
half-life [6]: 6.9 h
bioavailability [7]: 12.7%
fraction unbound [8]: 0.43
CL free (Mus musculus): 54 mL/min/kg
Survival (Plasmodium berghei [9]): -12 days

CC[C@H]1OC(=O)[C@H](C)[C@@H](O[C@H]2C[C@@](C)(OC)[C@@H](O)[C@H](C)O2)[C@H](C)[C@@H](O[C@@H]2O[C@H](C)C[C@H](N(C)C)[C@H]2O)[C@](C)(O)C[C@@H](C)CN(CCC(=O)N[C@H](C)c2cccc3ccccc23)[C@H](C)[C@@H](O)[C@]1(C)O
Activity (Plasmodium berghei [10]): inactive

CC(=O)O.CC[C@H]1OC(=O)[C@H](C)[C@@H](O[C@H]2C[C@@](C)(OC)[C@@H](O)[C@H](C)O2)[C@H](C)[C@@H](O[C@@H]2O[C@H](C)C[C@H](N(C)C)[C@H]2O)[C@](C)(O)C[C@@H](C)CN(CCCNc2ccnc3ccccc23)[C@H](C)[C@@H](O)[C@]1(C)O
solubility [1]: >= 10 mg kg-1

CC[C@H]1OC(=O)[C@H](C)[C@@H](O[C@H]2C[C@@](C)(OC)[C@@H](O)[C@H](C)O2)[C@H](C)[C@@H](O[C@@H]2O[C@H](C)C[C@H](N(C)C)[C@H]2O)[C@](C)(O)C[C@@H](C)CN(CCCNc2ccnc3ccccc23)[C@H](C)[C@@H](O)[C@]1(C)O [listing 1 of 2 here]
Activity (Plasmodium berghei [10]): inactive

CC[C@H]1OC(=O)[C@H](C)[C@@H](O[C@H]2C[C@@](C)(OC)[C@@H](O)[C@H](C)O2)[C@H](C)[C@@H](O[C@@H]2O[C@H](C)C[C@H](N(C)C)[C@H]2O)[C@](C)(O)C[C@@H](C)CN(CCCNc2ccnc3cc(Cl)ccc23)[C@H](C)[C@@H](O)[C@]1(C)O
IC50 (Plasmodium falciparum): 22 nM
IC50 (HepG2): 30000 nM
CLint (Liver microsomes [2]): < 0.6 mL/min/g
CLint (Liver microsomes [3]): < 0.6 mL/min/g
CLint (Liver): < 0.6 mL/min/g
PPB (Plasma): 43%
clearance [4]: 4 mL/min/kg
Vd [5]: 2.9 L/kg
half-life [6]: 17.8 h
bioavailability [7]: 20.4%
fraction unbound [8]: 0.42
CL free (Mus musculus): 9.5 mL/min/kg
Survival (Plasmodium berghei [9]): 9 days

CC(=O)O.CC[C@H]1OC(=O)[C@H](C)[C@@H](O[C@H]2C[C@@](C)(OC)[C@@H](O)[C@H](C)O2)[C@H](C)[C@@H](O[C@@H]2O[C@H](C)C[C@H](N(C)C)[C@H]2O)[C@](C)(O)C[C@@H](C)CN(CCCNCc2ccnc3ccccc23)[C@H](C)[C@@H](O)[C@]1(C)O
solubility [1]: >= 10 mg kg-1

CC[C@H]1OC(=O)[C@H](C)[C@@H](O[C@H]2C[C@@](C)(OC)[C@@H](O)[C@H](C)O2)[C@H](C)[C@@H](O[C@@H]2O[C@H](C)C[C@H](N(C)C)[C@H]2O)[C@](C)(O)C[C@@H](C)CN(CCCNCc2ccnc3ccccc23)[C@H](C)[C@@H](O)[C@]1(C)O
Activity (Plasmodium berghei [10]): inactive

CC[C@H]1OC(=O)[C@H](C)[C@@H](O[C@H]2C[C@@](C)(OC)[C@@H](O)[C@H](C)O2)[C@H](C)[C@@H](O[C@@H]2O[C@H](C)C[C@H](N(C)C)[C@H]2O)[C@](C)(O)C[C@@H](C)CN(CCCNc2ccnc3ccccc23)[C@H](C)[C@@H](O)[C@]1(C)O [listing 2 of 2 here]
IC50 (Plasmodium falciparum): 25 nM
IC50 (HepG2): > 50000 nM
CLint (Liver microsomes [2]): < 0.6 mL/min/g
CLint (Liver microsomes [3]): < 0.6 mL/min/g
CLint (Liver): < 0.6 mL/min/g
PPB (Plasma): 43%
clearance [4]: 7.7 mL/min/kg
Vd [5]: 4.9 L/kg
half-life [6]: 14.4 h
bioavailability [7]: 1.7%
fraction unbound [8]: 0.39
CL free (Mus musculus): 20 mL/min/kg
Survival (Plasmodium berghei [9]): 3 days

CC(=O)O.CC[C@H]1OC(=O)[C@H](C)[C@@H](O[C@H]2C[C@@](C)(OC)[C@@H](O)[C@H](C)O2)[C@H](C)[C@@H](O[C@@H]2O[C@H](C)C[C@H](N(C)C)[C@H]2O)[C@](C)(O)C[C@@H](C)CN(CCCNc2ccnc3cc(Cl)ccc23)[C@H](C)[C@@H](O)[C@]1(C)O
solubility [1]: >= 10 mg kg-1

CC(=O)O.CC[C@H]1OC(=O)[C@H](C)[C@@H](O[C@H]2C[C@@](C)(OC)[C@@H](O)[C@H](C)O2)[C@H](C)[C@@H](O[C@@H]2O[C@H](C)C[C@H](N(C)C)[C@H]2O)[C@](C)(O)C[C@@H](C)CN(CCCNC(=O)CCc2ccccc2)[C@H](C)[C@@H](O)[C@]1(C)O
solubility [1]: >= 10 mg kg-1

CC[C@H]1OC(=O)[C@H](C)[C@@H](O[C@H]2C[C@@](C)(OC)[C@@H](O)[C@H](C)O2)[C@H](C)[C@@H](O[C@@H]2O[C@H](C)C[C@H](N(C)C)[C@H]2O)[C@](C)(O)C[C@@H](C)CN(CCCNC(=O)CCc2ccccc2)[C@H](C)[C@@H](O)[C@]1(C)O [listing 2 of 2 here]
Activity (Plasmodium berghei [10]): inactive

CCOc1ccc2ccccc2c1CNCCCN1C[C@H](C)C[C@@](C)(O)[C@H](O[C@@H]2O[C@H](C)C[C@H](N(C)C)[C@H]2O)[C@@H](C)[C@H](O[C@H]2C[C@@](C)(OC)[C@@H](O)[C@H](C)O2)[C@@H](C)C(=O)O[C@H](CC)[C@@](C)(O)[C@H](O)[C@H]1C
IC50 (Plasmodium falciparum): 26 nM
IC50 (HepG2): 7000 nM

CC[C@H]1OC(=O)[C@H](C)[C@@H](O[C@H]2C[C@@](C)(OC)[C@@H](O)[C@H](C)O2)[C@H](C)[C@@H](O[C@@H]2O[C@H](C)C[C@H](N(C)C)[C@H]2O)[C@](C)(O)C[C@@H](C)CN(CCC(=O)NCc2ccccc2)[C@H](C)[C@@H](O)[C@]1(C)O
IC50 (Plasmodium falciparum): 261 nM
IC50 (HepG2): > 50000 nM

CC[C@H]1OC(=O)[C@H](C)[C@@H](O[C@H]2C[C@@](C)(OC)[C@@H](O)[C@H](C)O2)[C@H](C)[C@@H](O[C@@H]2O[C@H](C)C[C@H](N(C)C)[C@H]2O)[C@](C)(O)C[C@@H](C)CN(CCC(=O)NCCCCc2ccccc2)[C@H](C)[C@@H](O)[C@]1(C)O
IC50 (Plasmodium falciparum): 162 nM
IC50 (HepG2): 40000 nM

CC[C@H]1OC(=O)[C@H](C)[C@@H](O[C@H]2C[C@@](C)(OC)[C@@H](O)[C@H](C)O2)[C@H](C)[C@@H](O[C@@H]2O[C@H](C)C[C@H](N(C)C)[C@H]2O)[C@](C)(O)C[C@@H](C)CN(CCCNCc2cccnc2)[C@H](C)[C@@H](O)[C@]1(C)O
IC50 (Plasmodium falciparum): 391 nM
IC50 (HepG2): > 50000 nM

CC[C@H]1OC(=O)[C@H](C)[C@@H](O[C@H]2C[C@@](C)(OC)[C@@H](O)[C@H](C)O2)[C@H](C)[C@@H](O[C@@H]2O[C@H](C)C[C@H](N(C)C)[C@H]2O)[C@](C)(O)C[C@@H](C)CN(CCCNCCCCc2ccccc2)[C@H](C)[C@@H](O)[C@]1(C)O
IC50 (Plasmodium falciparum): 51 nM
IC50 (HepG2): 16000 nM

CC[C@H]1OC(=O)[C@H](C)[C@@H](O)[C@H](C)[C@@H](O)[C@](C)(O)C[C@@H](C)CN(CCCNCc2cnc3ccccc3c2)[C@H](C)[C@@H](O)[C@]1(C)O
IC50 (Plasmodium falciparum): 1890 nM
IC50 (HepG2): > 50000 nM
